Results published in article PMC8634121 (Brain, 2021).

Tests used:
[1] = biological target: T1, SAM-TIR protein (human SARM1) (Homo sapiens, UniProt Q6SZW1); assay: Washout assay with plate-bound SAM-TIR; assay type: biochemical; conditions: 2 h treatment, plates rinsed, assayed 60 min after removal of compound
T1 sequence (Q6SZW1 408-700): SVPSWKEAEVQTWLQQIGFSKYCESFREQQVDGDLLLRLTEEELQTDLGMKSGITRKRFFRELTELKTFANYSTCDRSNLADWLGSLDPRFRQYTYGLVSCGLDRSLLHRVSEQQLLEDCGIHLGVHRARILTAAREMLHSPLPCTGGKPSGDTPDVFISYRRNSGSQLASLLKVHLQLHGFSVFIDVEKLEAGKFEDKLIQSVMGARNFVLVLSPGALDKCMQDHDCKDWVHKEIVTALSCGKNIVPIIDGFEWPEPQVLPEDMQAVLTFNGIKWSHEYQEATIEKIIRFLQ
In short: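 SAM-TIR lysate (30 µg/ml total protein) was captured via its Strep-tag on Strep-Tactin XT plates, and unbound material was rinsed off. Bound enzyme was exposed to test compound for 2 h, rinsed, then held in assay solution without NAD+ for 0, 10 or 60 min. Wells were rinsed again, and activity was started by adding NAD+. A reversible reference inhibitor was run alongside.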

[2] = system: mouse DRG neurons; assay: Axon degeneration assay after axotomy in mouse DRG cultures; assay type: cell-based; conditions: 3 h pulse at 10 µM, compound removed, axotomy immediately; examined 16-72 h
In short: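 Embryonic day 13.5 C57BL/6J mouse DRGs were trypsin/EDTA-dissociated (37°C, 15 min) and spot-plated at 5000 cells/well on poly-D-lysine/laminin in Neurobasal/B27 with NGF, uridine and fluorodeoxyuridine. At DIV 6–7, cultures got a 3 h pulse of test compound at 10 µM (from 10 mM DMSO stock; […] DMSO final). Compound was rinsed out, […]. Axons were manually cut with a micro-blade, then PFA-fixed and immunostained.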

SARM1 inhibition after compound removal [1]: Substantial loss of inhibition
SMILES: Ic1cccc2cnccc12 [DSRM-3716]
axonal protection after compound removal [2]: completely lost
